Calls of active or inactive are those of the source.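 Rule for the calls: active = compounds whose mean IC50 across repeat dose response tests falls below a set limit; inactive = the rest.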
System: AML12 mouse hepatocytes, BODIPY lipid droplet imaging
Experiment: potency against lipid droplet buildup in liver cells – imaging, AML12 mouse hepatocytes, high-content, dose response (AID 463191)
Conditions: cells loaded with 100 µM oleic acid
Summary of the method: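 System – AML12 mouse hepatocyte cell line, lipid droplet imaging · Reagent – oleic acid at 100 µM final for lipid loading · Compound dosing – 7 doses, 0.5–32 µM, 0.32% DMSO · Schedule – cells grown about 20 h at 37 °C, then overnight compound exposure · Read-out – IC50 from per-cell lipid droplet intensity · Replication – duplicate points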

Row | SMILES | IC50
1 | CCOc1ccc(CN(C)C(=O)CNC(=O)Cc2cccc3ccccc23)cc1 | 0.566 µM
2 | CCOc1ccc(CCNC(=O)CCc2nnc3ccc(N4CCCC4)nn23)cc1OCC | 1.81 µM
3 | COc1ccc(C(=O)OCC(=O)NC(C)CCc2ccccc2)c(OC)c1 (stereo not drawn) | 10.6 µM (inactive)
4 | COc1ccc(OC)c(NC(=O)Cc2coc3ccc4ccccc4c23)c1 | 11.4 µM (inactive)
5 | CC(=O)Nc1ccc(-c2csc(NC(=O)Cc3cccc(F)c3)n2)cc1 | 1.8 µM
6 | CCOc1ccc(CCNC(=O)Cn2cccc2C(=O)c2ccccc2C)cc1OCC | 0.867 µM
7 | COc1ccc(C(C(=O)NC(C)(C)C)N(CC2CCCO2)C(=O)CCC(=O)Nc2cc(C)on2)cc1 (stereo not drawn) | 4.95 µM
8 | CCC(C)(C)NC(=O)C(c1ccc(OC)cc1)N(CC1CCCO1)C(=O)CCC(=O)Nc1cc(C)on1 (stereo not drawn) | 3.44 µM
9 | CCOc1ccc(CCNC(=O)CCc2nnc3ccc(N4CCCCC4)nn23)cc1OCC | 0.582 µM
10 | COCCNC(=S)N1CCc2cc(OC)c(OC)cc2C1COc1cc(C)cc(C)c1 (stereo not drawn) | 4.08 µM
11 | CCOc1ccc(CCNC(=O)C(C)n2nc(C)n3c(cc4occc43)c2=O)cc1OCC (stereo not drawn) | 3.61 µM
12 | COCCCn1c(SCC(=O)Nc2ccc(NC(=O)c3ccco3)c(OC)c2)nc2ccccc2c1=O | 1.85 µM
13 | CCOc1ccccc1NC(=O)CCCNC(=O)c1ccc(Cl)cc1 | 10.7 µM (inactive)
14 | CCOC(=O)c1ccc(NC(=O)CSc2nc3c(c(=O)n2-c2ccccc2OC)SCC3)cc1 | 1.84 µM
15 | COc1ccc(C2(c3ccc(OC)cc3)NC(=O)N(CC(=O)Nc3cc(C)ccc3OC)C2=O)cc1 | < 0.5 µM
16 | CCOc1ccccc1NC(=O)CCCNC(=O)Cn1cnc2sc(C)c(C)c2c1=O | 7.09 µM (inactive)
17 | CCOc1ccccc1NC(=O)N1CCCC1C(=O)Nc1ccc(-n2cnnn2)c(C)c1 (stereo not drawn) | 1.42 µM
18 | CCCCn1c(N)c(-c2nc3ccccc3s2)c2c([N+](=O)[O-])nn(CC)c(=O)c21 | 9.33 µM (inactive)
19 | CC(C)COc1cccc(-c2cc(C(=O)Nc3ccon3)c3ccccc3n2)c1 | 3.83 µM
20 | COc1ccc(NC(=O)CCC(=O)Nc2cc(OC)c(NC(=O)c3cccs3)cc2OC)cc1 | 0.71 µM
21 | CCOc1ccc(CCNC(=O)COC(=O)/C=C/c2ccc(OCC#N)c(OC)c2)cc1OCC | 21 µM (inactive)
22 | Cc1cc(C(=O)NC2CCCc3c2cnn3-c2cccc(C)c2C)c(C)o1 (stereo not drawn) | 2.23 µM
23 | CCOc1ccc(CCNC(=O)CS(=O)Cc2nc(-c3ccc(OC)cc3)oc2C)cc1OCC (stereo not drawn) | 2.11 µM
24 | Cc1cc(C(=O)NC2CCCc3c2cnn3-c2ccc(C)c(C)c2)nc(C)n1 (stereo not drawn) | 2.81 µM
25 | CCOc1ccc(CCNC(=O)Cn2nc(C)n3cccc3c2=O)cc1OCC | 2 µM

Row | SMILES | IC50
26 | CCc1ccc(NC(=O)CNC(=O)[C@@H]2Cc3ccccc3CN2C(=O)OC(C)(C)C)cc1 | 5.02 µM (inactive)
27 | CCOc1ccc(CCNC(=O)CCC(=O)N2CCOc3ccccc32)cc1OCC | 0.83 µM
28 | Cc1cc(C)c(C(=O)NC2CCCc3c2cnn3-c2cccc(C)c2C)o1 (stereo not drawn) | 21.6 µM (inactive)
29 | c1ccc(-c2csc(NNC3=NCCCCC3)n2)cc1 | 0.702 µM
30 | CCCCCCn1c(SCC(=O)Nc2cc(C)on2)nc2ccccc2c1=O | 0.75 µM
31 | CCOc1cc(CNC(=O)CCCn2c(=O)c3cccn3c3cccnc32)cc(OCC)c1OCC | 0.54 µM
32 | CCOc1ccc(CCNC(=O)c2cc3sc(Cl)cc3n2C)cc1OCC | < 0.5 µM
33 | CCOc1cc2c(cc1OCC)C(c1ccccc1OC)OC(=O)C2 (stereo not drawn) | > 32 µM (inactive)
34 | Cc1cccc(NC(=O)[C@H](C)NC(=O)[C@@H]2Cc3ccccc3CN2C(=O)OC(C)(C)C)c1 | 1.63 µM
35 | CCOc1ccccc1Nc1nnc(SC(C)C(=O)Nc2nc(-c3ccccc3)cs2)s1 (stereo not drawn) | 1.25 µM
36 | CCc1ccc(NC(=O)CSc2nnc(C)c(=O)n2N)cc1 | 1.48 µM
37 | CCC(C(=O)NCCc1ccccc1OC)n1nc(C)c2c(C)n(-c3ccccc3)nc2c1=O (stereo not drawn) | 3.26 µM
38 | O=C1C(NS(=O)(=O)c2cccs2)=C(N2CCN(c3cccc(C(F)(F)F)c3)CC2)C(=O)c2ccccc21 | 0.751 µM
39 | CCOc1ccc(C(C)NC(=O)Cc2ccccc2)cc1OCC (stereo not drawn) | > 32 µM (inactive)
40 | COc1ccc(Cl)cc1NC(=O)CN(C)C(=O)CCCc1c[nH]c2ccccc12 | 2.3 µM
41 | CCOC(=O)N1CCN(C(=O)CSCC(=O)Nc2nc(-c3ccc(-c4ccccc4)cc3)cs2)CC1 | 14.2 µM (inactive)
42 | CCOc1ccccc1NC(=O)N1CCC(C(=O)c2ccc(F)cc2)CC1 | 4.48 µM
43 | CC1CCCN(C2=C(NS(=O)(=O)c3ccc(Br)cc3)C(=O)c3ccccc3C2=O)C1 (stereo not drawn) | 0.927 µM
44 | CCOc1ccc(CCNC(=O)CCC(=O)N2CCOc3ccc(C)cc32)cc1OCC | 1.44 µM
45 | CCOc1ccc(CCNC(=O)CCCn2c(=O)c3cccn3c3cccnc32)cc1OCC | 1.88 µM
46 | CCOc1ccc(-c2csc(NNC3=NCCCCC3)n2)cc1 | 1.22 µM
47 | O=C1C(NS(=O)(=O)c2ccccc2)=C(N2CCN(c3ccc(F)cc3)CC2)C(=O)c2ccccc21 | 1.78 µM
48 | CCOc1ccc(CCNC(=O)COC(=O)c2cc(OC)c(OC)c(OC)c2)cc1OCC | 0.559 µM
49 | CCOc1ccc(CCNC(=O)Nc2cccc(OC)c2)cc1OCC | < 0.5 µM
50 | CCCc1cc(N2CCOCC2)n2nc(C)c(-c3ccccc3)c2n1 | < 0.5 µM

Row | SMILES | IC50
51 | COc1ccc(C(C(=O)NC(C)(C)C)N(Cc2ccc(F)cc2)C(=O)CCC(=O)Nc2cc(C)on2)cc1 (stereo not drawn) | 2.04 µM
52 | Cc1cccc(NC(=O)CSc2nnc(C)c(=O)n2N)c1 | 6.65 µM (inactive)
53 | CCOc1ccc(CCNC(=O)CS(=O)Cc2nc(-c3ccc(OC)c(OC)c3)oc2C)cc1OCC (stereo not drawn) | 7.64 µM (inactive)
54 | CC(C)(C)c1ccc(-c2csc(NNC3=NCCCCC3)n2)cc1 | 2.09 µM
55 | CCOc1ccc(CCNC(=O)c2cc3sccc3n2CC)cc1OCC | < 0.5 µM
56 | Cc1cccc(NC(=O)CSc2nc3ccccc3nc2N2CCCC2)c1 | 5.07 µM (inactive)
57 | CCOC(=O)c1cc(CC)sc1NC(=O)C1CC(=O)NN1Cc1ccccc1 (stereo not drawn) | 0.573 µM
58 | CCOc1ccc(CCNC(=O)COC(=O)/C=C/c2ccc(C)o2)cc1OCC | 7.62 µM (inactive)
59 | CCOc1ccc(CCNC(=O)Cn2cccc2C(=O)c2ccccc2)cc1OCC | 1.64 µM
60 | COc1ccc(NC(=O)CSc2nc3ccccc3nc2N2CCCCC2)cc1 | 1.18 µM
61 | COc1ccc(Cl)cc1NC(=O)CN1C(=O)NC2(CCCC2)C1=O | 4.27 µM
62 | CCn1cc(CCCC(=O)NCc2ccccc2OC)c2ccccc21 | 4 µM
63 | COc1ccc(NC(=O)CN2C(=O)NC(c3ccccc3)(c3ccccc3)C2=O)cc1OC | 1.6 µM
64 | CCNC(=S)N1CCc2cc(OC)c(OC)cc2C1COc1ccc(F)cc1 (stereo not drawn) | 2.28 µM
65 | COc1cccc(C(=O)NC2CCCc3c2cnn3-c2cc(C)cc(C)c2)c1 (stereo not drawn) | 2.06 µM
66 | Cc1cc(N2CCOCC2)n2nc(C)c(-c3ccccc3Cl)c2n1 | 1.05 µM
67 | CC(Sc1nnc(Nc2ccccc2)s1)C(=O)Nc1nc(-c2ccccc2)cs1 (stereo not drawn) | 5.77 µM (inactive)
68 | COc1ccc(-c2csc(NC(=O)c3ccc(OCC(=O)N4CCOCC4)c(OC)c3)n2)cc1OC | 1.9 µM
69 | COc1ccc(CN(C)C(=O)CNC(=O)Cc2cccc3ccccc23)c(OC)c1OC | 4.55 µM
70 | COc1ccc(C(=O)NC2CCCc3c2cnn3-c2cccc(C)c2C)o1 (stereo not drawn) | 2.56 µM
71 | O=C(NCc1ccccc1)C(c1ccccc1F)N(C(=O)c1csnn1)C1CCCC1 (stereo not drawn) | 3.49 µM
72 | CCOc1ccc(C2=NNC(c3cccs3)=Nc3ccc(OC)cc32)cc1OCC | 8.7 µM (inactive)
73 | COc1ccc(C(=O)OCC(=O)NC(C)CCc2ccccc2)cc1OC (stereo not drawn) | 11.7 µM (inactive)
